In brackets after ≈: the same amount, converted by molar mass.
How the values were obtained:
Pseudomonas aeruginosa [1] = test: Ratio of ampicillin MIC to compound MIC for Pseudomonas aeruginosa ATCC 27853; format: functional
Aspergillus ochraceus [2] = test: Antifungal activity against Aspergillus ochraceus ATCC 12066 incubated for 72 hrs followed by serial sub-cultivation for 72 hrs by serial dilution technique; format: functional; details: ATCC 12066, 72 h
Outline: (§1)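 MFC: material from 72 h malt broth microdilution wells was serially sub-cultured into fresh broth plates and incubated a further 72 h at 28 °C. Fungicidal concentration is taken from growth after sub-culture. Duplicate, repeated three times.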

Bacillus cereus [3] = test: Antibacterial activity against clinical isolate of Bacillus cereus incubated for 24 hrs followed by serial sub-cultivation for 24 hrs by microdilution; format: functional
Outline: (§2)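 MBC: after the 24 h LB broth microdilution (1.0 × 10⁴ CFU per well, 160 rpm), wells were serially sub-cultured into fresh broth plates and incubated a further 24 h. MBC is the lowest concentration with no visible growth, taken as 99.5% killing of the original inoculum. Duplicate, repeated three times.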

Trichoderma viride [4] = test: Antifungal activity against Trichoderma viride IAM 5061 incubated for 72 hrs followed by serial sub-cultivation for 72 hrs by serial dilution technique; format: functional; details: IAM 5061, 72 h; outline: as §1
Candida albicans [5] = test: Antifungal activity against Candida albicans isolated from human incubated for 72 hrs followed by serial sub-cultivation for 72 hrs by serial dilution technique; format: functional; outline: as §1
Listeria monocytogenes [6] = test: Antibacterial activity against Listeria monocytogenes NCTC 7973 after 24 hrs by microdilution method; format: functional; details: NCTC 7973, 24 h
Outline: (§3)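 Broth microdilution in 96-well plates. Bacterial suspensions were adjusted in sterile saline to 1.0 × 10⁵ CFU/ml, prepared daily and kept at 4 °C. Compound was added to LB broth with 1.0 × 10⁴ CFU per well and shaken at 160 rpm for 24 h at […] (so in the source). MIC is the lowest concentration with no visible growth under a binocular microscope. OD655 was also read. Duplicate, repeated three times.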

Enterococcus faecalis [7] = test: Antibacterial activity against Enterococcus faecalis isolated from human after 24 hrs by microdilution method; format: functional; outline: as §3
Candida albicans [8] = test: Ratio of ketoconazole to compound for Candida albicans isolated from human; format: functional
Penicillium ochrochloron [9] = test: Antifungal activity against Penicillium ochrochloron ATCC 9112 after 72 hrs by serial dilution technique; format: functional; details: ATCC 9112, 72 h
Outline: (§4)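 Modified microdilution in 96-well plates. Fungi were kept on malt agar at 4 °C. Spores were washed off in sterile 0.85% saline with 0.1% Tween 80. Compounds were dissolved at 1 mg/ml in 5% DMSO with 0.1% Tween 80 and added to malt broth with inoculum. Plates were shaken at 160 rpm for 72 h at 28 °C. Duplicate, repeated three times.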

Salmonella typhimurium [10] = test: Antibacterial activity against Salmonella Typhimurium ATCC 13311 incubated for 24 hrs followed by serial sub-cultivation for 24 hrs by microdilution; format: functional, Salmonella enterica subsp. enterica serovar Typhimurium; details: Salmonella enterica, ATCC 13311, 24 h; outline: as §2
Penicillium ochrochloron [11] = test: Ratio of ketoconazole to compound for Penicillium ochrochloron ATCC 9112; format: functional
Trichoderma viride [12] = test: Ratio of bifonazole to compound for Trichoderma viride IAM 5061; format: functional
Aspergillus ochraceus [13] = test: Antifungal activity against Aspergillus ochraceus after 72 hrs by serial dilution technique
Enterococcus faecalis [14] = test: Antibacterial activity against Enterococcus faecalis isolated from human incubated for 24 hrs followed by serial sub-cultivation for 24 hrs by microdilution; format: functional; outline: as §2
Talaromyces funiculosus [15] = test: Antifungal activity against Penicillium funiculosum ATCC 36839 after 72 hrs by serial dilution technique; format: functional; details: ATCC 36839, 72 h; outline: as §4
Aspergillus ochraceus [16] = test: Ratio of ketoconazole to compound for Aspergillus ochraceus ATCC 12066; format: functional
Bacillus cereus [17] = test: Antibacterial activity against clinical isolate of Bacillus cereus after 24 hrs by microdilution method; format: functional; outline: as §3
Aspergillus niger [18] = test: Antifungal activity against Aspergillus niger ATCC 6275 incubated for 72 hrs followed by serial sub-cultivation for 72 hrs by serial dilution technique; format: functional; details: ATCC 6275, 72 h; outline: as §1
Aspergillus fumigatus [19] = test: Antifungal activity against Aspergillus fumigatus isolated from human incubated for 72 hrs followed by serial sub-cultivation for 72 hrs by serial dilution technique; format: functional; outline: as §1
Listeria monocytogenes [20] = test: Antibacterial activity against Listeria monocytogenes NCTC 7973 incubated for 24 hrs followed by serial sub-cultivation for 24 hrs by microdilution; format: functional; details: NCTC 7973, 24 h; outline: as §2
Staphylococcus aureus [21] = test: Antibacterial activity against Staphylococcus aureus ATCC 6538 incubated for 24 hrs followed by serial sub-cultivation for 24 hrs by microdilution method; format: functional; details: ATCC 6538, 24 h; outline: as §2
Staphylococcus aureus [22] = test: Antibacterial activity against Staphylococcus aureus ATCC 6538 after 24 hrs by microdilution method; format: functional; details: ATCC 6538, 24 h; outline: as §3
Aspergillus niger [23] = test: Ratio of bifonazole to compound for Aspergillus niger ATCC 6275; format: functional
Aspergillus ochraceus [24] = test: Ratio of bifonazole to compound for Aspergillus ochraceus ATCC 12066; format: functional
Salmonella typhimurium [25] = test: Antibacterial activity against Salmonella Typhimurium ATCC 13311 after 24 hrs by microdilution method; format: functional, Salmonella enterica subsp. enterica serovar Typhimurium; details: Salmonella enterica, ATCC 13311, 24 h; outline: as §3
Micrococcus flavus [26] = test: Antibacterial activity against Micrococcus flavus ATCC 10240 incubated for 24 hrs followed by serial sub-cultivation for 24 hrs by microdilution; format: functional; details: ATCC 10240, 24 h; outline: as §2
Talaromyces funiculosus [27] = test: Ratio of bifonazole to compound for Penicillium funiculosum ATCC 36839; format: functional
Talaromyces funiculosus [28] = test: Antifungal activity against Penicillium funiculosum ATCC 36839 incubated for 72 hrs followed by serial sub-cultivation for 72 hrs by serial dilution technique; format: functional; details: ATCC 36839, 72 h; outline: as §1
Escherichia coli [29] = test: Antibacterial activity against Escherichia coli ATCC 35210 after 24 hrs by microdilution method; format: functional; details: ATCC 35210, 24 h; outline: as §3
Aspergillus flavus [30] = test: Antifungal activity against Aspergillus flavus ATCC 9643 after 72 hrs by serial dilution technique; format: functional; details: ATCC 9643, 72 h; outline: as §4
Pseudomonas aeruginosa [31] = test: Antibacterial activity against Pseudomonas aeruginosa ATCC 27853 incubated for 24 hrs followed by serial sub-cultivation for 24 hrs by microdilution; format: functional; details: ATCC 27853, 24 h; outline: as §2
Aspergillus flavus [32] = test: Antifungal activity against Aspergillus flavus ATCC 9643 incubated for 72 hrs followed by serial sub-cultivation for 72 hrs by serial dilution technique; format: functional; details: ATCC 9643, 72 h; outline: as §1
Aspergillus fumigatus [33] = test: Ratio of ketoconazole to compound for Aspergillus fumigatus isolated from human; format: functional
Trichoderma viride [34] = test: Antifungal activity against Trichoderma viride IAM 5061 after 72 hrs by serial dilution technique; format: functional; details: IAM 5061, 72 h; outline: as §4
Aspergillus ochraceus [35] = test: Antifungal activity against Aspergillus ochraceus ATCC 12066 after 72 hrs by serial dilution technique; format: functional; details: ATCC 12066, 72 h; outline: as §4
Candida albicans [36] = test: Ratio of bifonazole to compound for Candida albicans isolated from human; format: functional
Pseudomonas aeruginosa [37] = test: Antibacterial activity against Pseudomonas aeruginosa ATCC 27853 after 24 hrs by microdilution method; format: functional; details: ATCC 27853, 24 h; outline: as §3
Penicillium ochrochloron [38] = test: Antifungal activity against Penicillium ochrochloron ATCC 9112 incubated for 72 hrs followed by serial sub-cultivation for 72 hrs by serial dilution technique; format: functional; details: ATCC 9112, 72 h; outline: as §1
Escherichia coli [39] = test: Antibacterial activity against Escherichia coli ATCC 35210 incubated for 24 hrs followed by serial sub-cultivation for 24 hrs by microdilution; format: functional; details: ATCC 35210, 24 h; outline: as §2
Aspergillus niger [40] = test: Antifungal activity against Aspergillus niger ATCC 6275 after 72 hrs by serial dilution technique; format: functional; details: ATCC 6275, 72 h; outline: as §4
Candida albicans [41] = test: Antifungal activity against Candida albicans isolated from human after 72 hrs by serial dilution technique; format: functional; outline: as §4
Micrococcus flavus [42] = test: Antibacterial activity against Micrococcus flavus ATCC 10240 after 24 hrs by microdilution method; format: functional; details: ATCC 10240, 24 h; outline: as §3
Penicillium ochrochloron [43] = test: Ratio of bifonazole to compound for Penicillium ochrochloron ATCC 9112; format: functional

MIC (Listeria monocytogenes [6]): 94.6 µM (≈ 30 µg/mL)
MIC (Enterococcus faecalis [7]): 47.3 µM (≈ 15 µg/mL)
MIC (Penicillium ochrochloron [9]): 63.1 µM (≈ 20 µg/mL)
MIC (Aspergillus ochraceus [13]): 63.1 µM (≈ 20 µg/mL)
MIC (Talaromyces funiculosus [15]): 31.5 µM (≈ 10 µg/mL)
MIC (Bacillus cereus [17]): 47.3 µM (≈ 15 µg/mL)
MIC (Staphylococcus aureus [22]): 94.6 µM (≈ 30 µg/mL)
MIC (Salmonella typhimurium [25]): 47.3 µM (≈ 15 µg/mL)
MIC (Escherichia coli [29]): 63.1 µM (≈ 20 µg/mL)
MIC (Aspergillus flavus [30]): 63.1 µM (≈ 20 µg/mL)
MIC (Trichoderma viride [34]): 47.3 µM (≈ 15 µg/mL)
MIC (Aspergillus ochraceus [35]): 63.1 µM (≈ 20 µg/mL)
MIC (Pseudomonas aeruginosa [37]): 78.9 µM (≈ 25 µg/mL)
MIC (Aspergillus niger [40]): 63.1 µM (≈ 20 µg/mL)
MIC (Candida albicans [41]): 31.5 µM (≈ 10 µg/mL)
MIC (Micrococcus flavus [42]): 63.1 µM (≈ 20 µg/mL)
Structure (SMILES): CCNc1nc(C)c(C(=O)/C=C/c2cccc([N+](=O)[O-])c2)s1
Ratio (Pseudomonas aeruginosa [1]): 10
MFC (Aspergillus ochraceus [2]): 78.8 µM (≈ 25 µg/mL)
MBC (Bacillus cereus [3]): 63.1 µM (≈ 20 µg/mL)
MFC (Trichoderma viride [4]): 63.1 µM (≈ 20 µg/mL)
MFC (Candida albicans [5]): 63.1 µM (≈ 20 µg/mL)
Ratio (Candida albicans [8]): 10
MBC (Salmonella typhimurium [10]): 63.1 µM (≈ 20 µg/mL)
Ratio (Penicillium ochrochloron [11]): 10
Ratio (Trichoderma viride [12]): 10
MBC (Enterococcus faecalis [14]): 63.1 µM (≈ 20 µg/mL)
Ratio (Aspergillus ochraceus [16]): 10
MFC (Aspergillus niger [18]): 78.8 µM (≈ 25 µg/mL)
MFC (Aspergillus fumigatus [19]): 78.8 µM (≈ 25 µg/mL)
MBC (Listeria monocytogenes [20]): 94.6 µM (≈ 30 µg/mL)
MBC (Staphylococcus aureus [21]): 94.6 µM (≈ 30 µg/mL)
Ratio (Aspergillus niger [23]): 10
Ratio (Aspergillus ochraceus [24]): 10
MBC (Micrococcus flavus [26]): 94.6 µM (≈ 30 µg/mL)
Ratio (Talaromyces funiculosus [27]): 10
MFC (Talaromyces funiculosus [28]): 63.1 µM (≈ 20 µg/mL)
MBC (Pseudomonas aeruginosa [31]): 78.9 µM (≈ 25 µg/mL)
MFC (Aspergillus flavus [32]): 78.8 µM (≈ 25 µg/mL)
Ratio (Aspergillus fumigatus [33]): 10
Ratio (Candida albicans [36]): 10
MFC (Penicillium ochrochloron [38]): 78.8 µM (≈ 25 µg/mL)
MBC (Escherichia coli [39]): 78.9 µM (≈ 25 µg/mL)
Ratio (Penicillium ochrochloron [43]): 10

— ChEMBL document CHEMBL1926569, “Novel (E)-1-(4-methyl-2-(alkylamino)thiazol-5-yl)-3-arylprop-2-en-1-ones as potent antimicrobial agents” (2011)
